For 25 compounds, MBC, MIC and Activity results are on record in ChEMBL document CHEMBL1141664, “Design and evaluation of anacardic acid derivatives as anticavity agents” (2008).

Converted amounts (≈) assume the structure as drawn. The source made the active and inactive calls.

The test system of assay [1] is Streptococcus mutans. In words: Antibacterial activity against Streptococcus mutans ATCC 25175 after 2 days by twofold broth dilution method. The class given is functional. Conditions: ATCC 25175, 48 h. In short, it runs like this:
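Freeze-dried S. mutans grown stationary 2 days at 37 °C in 3.7% BHI broth, then used as inoculum. Compounds serially 2-fold diluted in DMF and added to BHI broth, with solubility limiting the top concentration. MIC is the lowest concentration giving complete inhibition of visible growth after 2 days at 37 °C. At least triplicate on separate occasions.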
A general note: Broth dilution looks for growth in wells or tubes with falling amounts of substance.

The next assay relates to Escherichia coli. In words: Antibacterial activity against Escherichia coli ATCC 9637 up to 200 ug/ml after 2 days by twofold broth dilution method. The class given is functional, organism-based. A digest of the protocol: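 Twofold serial broth dilution run in NYG broth (0.8% nutrient broth, 0.5% yeast extract, 0.1% glucose). MIC is the lowest concentration fully inhibiting visible growth.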

In a further assay the test system is Cutibacterium acnes. The experiment in a line: Antibacterial activity against Propionibacterium acnes ATCC 11827. The assay is classed as functional.
Assay [2] relates to Streptococcus mutans. In words: Antibacterial activity against Streptococcus mutans ATCC 25175 after 2 days by twofold broth dilution method in presence of anethole. Conditions: ATCC 25175, 48 h. The class given is functional.

The term MBC denotes the smallest concentration meeting the test's criterion for killing. What is called MIC is the least concentration at which growth counts as inhibited. A lower MIC goes with inhibition by little substance. In the assay on Streptococcus mutans [1], `CCC/C=C\C/C=C\CCCCCCCc1cccc(O)c1C(=O)O` showed an MBC of 3.13 mg/L (≈ 9.09 µM) and an MIC of 3.13 mg/L (≈ 9.09 µM). Moreover, the result in the assay on Escherichia coli was inactive.
As for `CCCCCC(CC)Cc1cccc(O)c1C(=O)O` (stereo unspecified), it took 3.13 mg/L (≈ 11.8 µM) to inhibit growth against Streptococcus mutans [1] (MIC). In addition, the outcome with Escherichia coli was inactive.
Turning to `O=C(O)c1c(O)cccc1CCc1ccc(O)c(O)c1`, the minimal inhibitory concentration (MIC) against Streptococcus mutans [1] was 200 mg/L (≈ 729 µM). Also, in the assay with Escherichia coli, the outcome was inactive.
For the compound `O=C(O)c1c(O)cccc1CC1CCCCCCC1`, the MIC against Streptococcus mutans [1] came out at 6.25 mg/L (≈ 23.8 µM). Further, the outcome in the assay with Escherichia coli was inactive.
As for `C=CC/C=C\C/C=C\CCCCCCCc1cccc(OC(C)=O)c1C(=O)O`, the outcome in the assay with Escherichia coli was inactive.
For `O=C(O)c1c(O)cccc1CCc1ccc(O)cc1`, in the assay on Streptococcus mutans [1], the MIC worked out at 100 mg/L (≈ 387 µM). Further, the result in the assay on Escherichia coli was inactive.
For the compound `O=C(O)c1c(O)cccc1CCc1ccccc1`, inhibition of growth against Streptococcus mutans [1] (MIC) required 50 mg/L (≈ 206 µM). In addition, the result with Escherichia coli was inactive.
For `O=C(O)c1c(O)cccc1CCc1cc(O)ccc1O` the same measures were 200 mg/L (≈ 729 µM) and “inactive”.
The matching figures for `O=C(O)c1c(O)cccc1CCCCc1ccccc1`: 6.25 mg/L (≈ 23.1 µM) and “inactive”.
For the compound `CCCCCCCCCCCCCCCc1cccc(O)c1C(=O)O` [ANACARDIC ACID], the MIC was greater than 800 mg/L with Streptococcus mutans [1] and 0.78 mg/L (≈ 2.24 µM) with Cutibacterium acnes. In the assay with Escherichia coli, the outcome was inactive.
The compound `O=C(O)c1c(O)cccc1CCc1cc(O)c(O)cc1O` returned an MIC in the assay on Streptococcus mutans [1] of 200 mg/L (≈ 689 µM). The outcome in the assay with Escherichia coli was inactive.
In the assay with Streptococcus mutans [1], `CCCCCCCCCCCCc1cccc(O)c1C(=O)O` gave an MBC of 6.25 mg/L (≈ 20.4 µM) and an MIC of 1.56 mg/L (≈ 5.09 µM). The outcome with Escherichia coli was inactive.
Turning to `C/C=C/c1ccc(OC)cc1`, in the assay with Escherichia coli, the result was inactive.
In the assay on Streptococcus mutans [1], `CCCCCC/C=C\CCCCCCCc1cccc(O)c1C(=O)O` [GINGKOLIC ACID] displayed an MBC of 6.25 mg/L (≈ 18 µM) and an MIC of 6.25 mg/L (≈ 18 µM). Further, in the assay on Escherichia coli, the outcome was inactive.
Consider `C=CC/C=C\C/C=C\CCCCCCCc1cccc(O)c1C(=O)OC`, for which, in the assay with Escherichia coli, the outcome was inactive.
In the assay with Streptococcus mutans [1], `O=C(O)c1c(O)cccc1CCC1CCCCC1` had an MIC of 3.13 mg/L (≈ 12.6 µM). Also, the result with Escherichia coli was inactive.
The matching figures for `CC(C)CCCC(C)CCCc1cccc(O)c1C(=O)O` (stereo unspecified): 0.78 mg/L (≈ 2.67 µM) and “inactive”.
Take `CCCCCCOC(=O)c1ccccc1O`: in the assay on Escherichia coli, the outcome was inactive.
Same read-out and setting: under `CCCCCCCCCOC(=O)c1ccccc1O` stands “inactive”.
The compound `O=C(O)c1c(O)cccc1CCc1ccc(O)cc1O` registered an MIC in the assay on Streptococcus mutans [1] greater than 200 mg/L. In addition, the result in the assay on Escherichia coli was inactive.
With `O=C(O)c1c(O)cccc1CC1CCCCCCCCCCC1`, the MIC against Streptococcus mutans [1] is 1.56 mg/L (≈ 4.9 µM). The result in the assay with Escherichia coli was inactive.
Turning to `CCCCC(C)Cc1cccc(O)c1C(=O)O` (stereo unspecified), the MIC against Streptococcus mutans [1] was 12.5 mg/L (≈ 52.9 µM). Moreover, in the assay with Escherichia coli, the result was inactive.
In the assay on Streptococcus mutans [1], `C=CC/C=C\C/C=C\CCCCCCCc1cccc(O)c1C(=O)O` [ANACARDIC ACID] registered a minimal bactericidal concentration (MBC) of 6.25 mg/L (≈ 18.2 µM) and an MIC of 1.56 mg/L (≈ 4.56 µM). Moreover, in the assay with Streptococcus mutans [2], the minimal bactericidal concentration (MBC) was 0.78 mg/L. Moreover, in the assay with Escherichia coli, the result was inactive.
In the assay with Streptococcus mutans [1], `O=C(O)c1c(O)cccc1CC1CCCC1` showed an MIC of 25 mg/L (≈ 113 µM). Also, the result in the assay on Escherichia coli was inactive.
The matching figures for `O=C(O)c1c(O)cccc1CC1CCCCC1`: 25 mg/L (≈ 107 µM) and “inactive”.
